Experimental data: ChEMBL document CHEMBL1125488, “Synthesis of the acridone alkaloids glyfoline and congeners. Structure-activity relationship studies of cytotoxic acridones” (J Med Chem, 1992)
Several values for one entry are separate records, joined by “and”; a condition that tells them apart may be missing. Identical values can stand only once.

What follows are compounds tested on HL-60 (assay: Ability to inhibit human leukemic HL-60 cell growth in culture). Settings: Homo sapiens, HL-60.
Type: functional, cell-based
Procedure, shortened: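 HL-60 cells seeded at 1.5 × 10^5/mL in RPMI 1640 and exposed to compound at 0.0025–0.05 mg/mL (in 0.1% DMSO). Incubation was 72 h at 37 °C under humidified 5% CO2. Viable cells were counted by trypan blue exclusion on a hemocytometer. IC50 was the median-effect concentration, taken from a median-effect plot of fractional inhibition over three to five dose-effect levels.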
COc1ccc2c(=O)c3c(OC)c(OC)c(OC)c(OC)c3n(C)c2c1OC showed an IC50 of 23.3 µM.
For CNc1ccc2c(=O)c3c(O)c(OC)c(OC)c(OC)c3n(C)c2c1, the IC50 was 10.6 µM.
With COc1c(OC)c(O)c2c(O)c3ccc(O)c(OC)c3nc2c1OC the IC50 was greater than 100 µM.
COc1c(OC)c(OC)c2c(c1O)c(=O)c1ccc(N)cc1n2C was tested, and the IC50 was 11.6 µM.
COc1c(OC)c(OC)c2c(c1O)c(=O)c1cc(N)ccc1n2C was tested, and the IC50 was 44.4 µM.
For COc1ccc2c(=O)c3c(O)c(OC)c(OC)c(OC)c3n(C)c2c1OC, the IC50 was 3.4 µM.
COc1c(OC)c(OC)c2c(c1O)c(=O)c1cc([N+](=O)[O-])ccc1n2C gave an IC50 greater than 100 µM.
Work on COc1c(OC)c(OC)c2c(c1O)c(=O)c1cccc(OC)c1n2C yielded an IC50 of 12.8 µM.
COc1cc2c(c3c1c(=O)c1ccccc1n3C)C=CC(C)(C)O2 [ACRONINE] showed an IC50 of 26.2 µM.
Compound COc1c(OC)c(OC)c2c(c1O)c(=O)c1ccc(N(C)C)cc1n2C has an IC50 of 9.4 µM.
Compound COc1c(OC)c(OC)c2c(c1O)c(=O)c1ccc(O)c(OC)c1n2C [GLYFOLINE] has an IC50 of 2.2 µM.
CCN(CC)CCn1c2c(OC)c(O)ccc2c(=O)c2c(O)c(OC)c(OC)c(OC)c21 showed an IC50 of 62.2 µM.
COc1c(OC)c(OC)c2c(c1O)c(=O)c1ccc([N+](=O)[O-])cc1n2C showed an IC50 greater than 100 µM.

Same assay, conditions: hl-60
With COc1c(OC)c(OC)c2c(c1OC)c(=O)c1ccc(O)c(OC)c1n2C the IC50 was 91.9 µM and 23.7 µM.
